Measurements taken from publication PMC8502542 (International Journal of Nanomedicine, 2021).

How the values were obtained:
MIA PaCa-2 cell line = test: MTT cytotoxicity and combination index; type: cell-based, human; conditions: MIA PaCa-2, MTT, 72 hours
Outline: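 MIA PaCa-2 (ATCC) seeded at 3×10^3 cells/well and grown 24 h at 37°C, 5% CO2. Exposed 72 h to test compound (DMSO solution, solvent-based, or albumin nanoparticle form) at 0.01, 0.1, 1, 5, 10, 50, 100 and 1000 ng/mL. MTT (0.5 mg/mL) added for 2 h, formazan dissolved in DMSO, A550 read. Survival expressed as % of control wells.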

[1] = plasma, after administration; cited from earlier work

CC(C)C[C@H](NC(=O)[C@H](CCc1ccccc1)NC(=O)CN1CCOCC1)C(=O)N[C@@H](Cc1ccccc1)C(=O)N[C@@H](CC(C)C)C(=O)[C@@]1(C)CO1 [CFZfree, carfilzomib]
IC50, weight ratio CFZ:PTX 1: 0 (MIA PaCa-2 cell line; CFZ form alone): 8.90 ng/mL
initial half-life (T1/2,initial) [1]: < 20 min

CC(=O)O[C@H]1C(=O)[C@@]2(C)[C@H]([C@H](OC(=O)c3ccccc3)[C@]3(O)C[C@H](OC(=O)[C@H](O)[C@@H](NC(=O)c4ccccc4)c4ccccc4)C(C)=C1C3(C)C)[C@]1(OC(C)=O)CO[C@@H]1C[C@@H]2O [PTXfree, paclitaxel]
IC50, weight ratio CFZ:PTX 0: 1 (MIA PaCa-2 cell line; PTX form alone): 0.44 ng/mL
